Among the data in PubChem BioAssay AID1885 (Broad Institute, 2009) are inhibition values, retold here.

The whole screen tested about 300,000 compounds, of which about 4,400 (1.5%) were called active. The sample holds actives, similar compounds and a random draw of the others, so the mix is not that of the screen. A number with no mark means an inactive call.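 How the source made its calls: active means mean inhibition across valid replicates above about 55% (limit read from the data); inconclusive means mean below that limit but half or more replicates reach it; inactive means mean below it, under half of replicates reach it.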

A short description of the experiment: Trypanosoma cruzi replication blockers in host cells – luminescence, NIH3T3 host cells, primary screen (AID 1885).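 Further: signal also drops with host cell toxicity which is not excluded here; 0% = plate median of DMSO wells and 100% = zero luminescence signal; higher percent means less beta-gal luminescence so fewer parasites.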 The settings on record: T. cruzi beta-gal in NIH3T3, luminescence, 90 h; hits give high values; concentration not given here. The procedure, abridged:
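System: Mouse NIH/3T3 fibroblasts infected with β-gal-expressing T. cruzi Tulahuen C4 | Quantity: NIH/3T3 cells, 5,000 per well | Reagent: 5000 reporter trypomastigotes per well | Dosing: Compound pinned at 50 nL/well, DMSO | Schedule: 3 h host attachment, then at least 90 h co-culture | Detection: GalScreen luminescence, 60 min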
With `O=C(/C=C/c1ccc(OCc2c(F)cccc2Cl)cc1)N1CCOCC1`, the inhibition is 16.6%.

Take `Cc1ccc(C)c(N2CCN(C(=O)CCCCCn3c(=S)[nH]c4ccc(N5CCOCC5)cc4c3=O)CC2)c1`: the inhibition is 56.8% (active).

Turning to `Cc1cc(C(=O)CCl)c(C)n1CC1COc2ccccc2O1` (stereo unspecified), the inhibition was 60.4% (active).

Take `COc1ccccc1OCC(=O)Nc1ccccc1C(=O)NC1CC1`: the inhibition is -5.39%.

Regarding `Cc1nnc(SCC(=O)N2c3ccccc3C(C)(c3ccc(Cl)cc3)CC2(C)C)s1` (stereo unspecified), the inhibition was 37.3%.

For `Cc1nc(N2CCOCC2)c2c(C)c(C(=O)Nc3ccc(C(F)(F)F)cc3)sc2n1`, the inhibition is 68% (active).

Consider `COc1ccc(C(=O)NCC2CCCN2S(=O)(=O)c2cccs2)cc1OC` (stereo unspecified), for which the inhibition was -3.88%.

On to `Cc1cc(-c2ccccc2)n2nc(C)c(-c3ccccc3)c2n1`, for which the inhibition is 32.1%.

For the compound `C1CC1Cc1noc(CN2CCN(CC3CC3)CC2)n1`, the inhibition was 1.1%.

Take `CSc1ccccc1NC(=O)C(C)N1C(=O)c2ccccc2S1(=O)=O` (stereo unspecified): the inhibition was -1.05%.

For the compound `O=c1cnnc(Nc2ccccc2F)[nH]1`, the inhibition is -1.79%.

Regarding `Cc1nn(CCOc2ccc(Br)cc2)c(C)c1[N+](=O)[O-]`, the inhibition is 10.6%.

For the compound `CC(=O)c1sc(N/N=C\c2ccc(C)cc2)nc1C`, the inhibition was -6.96%.

With `COc1ccc(CCNC(=O)C2CCCN(Cc3nc(-c4cccc(Cl)c4)oc3C)C2)cc1OC` (stereo unspecified), the inhibition is 61.6% (active).

`COc1ccccc1C(=O)Nc1ccc(Nc2ccccc2)cc1`: the inhibition was -9%.

Consider `Cc1cc(C(=O)N/N=C/c2cc([N+](=O)[O-])cc(C)c2O)n[nH]1`, for which the inhibition is -40.2%.

`O=[N+]([O-])c1ccc(NCCCN2CCOCC2)c(Cl)c1`: the inhibition was 10.6%.

Regarding `CC(=O)Nc1nc2ccccc2n1Cc1ccc(C)cc1`, the inhibition was 79.7% (active).

`O=C(O)CCn1c(O)c(C=C2N=c3ccccc3=N2)sc1=S`: the inhibition was -24.7%.

As to `CNC(=S)N/N=C/c1ccc(N2CCOCC2)s1`, the inhibition was 57.6% (active).

Take `CCN1C(=O)[C@@H]2[C@@H](c3ccc(-c4cccc(Cl)c4)cc3)N3CCC[C@@]3(C(=O)OC)[C@@H]2C1=O`: the inhibition is 4.08%.

In the case of `CCOc1ccc(/C=N/NC(N)=S)cc1`, the inhibition was 15.1%.

`O=C(Nc1cccc(NC(=O)c2ccco2)c1)c1cnccn1`: the inhibition was 21.9%.

Consider `CCCC1(C(=O)OCC)NC(c2ccc(N(C)C)cc2)C2C(=O)N(c3ccc4c(c3)OCCO4)C(=O)C21` (stereo unspecified), for which the inhibition is -15%.

`COc1cc(CN2CCCC(C(=O)c3ccc(SC)cc3)C2)cc(Cl)c1O` (stereo unspecified): the inhibition is 24.2%.

Consider `O=C(NCCC1CCCCN1S(=O)(=O)c1ccc(F)cc1)C(=O)NC1CC1` (stereo unspecified), for which the inhibition was -6.12%.

As to `COC(=O)c1cc(S(=O)(=O)N2CCN(c3cc(C)ccc3C)CC2)c[nH]1`, the inhibition was 0.9%.

Regarding `COC(=O)C1[C@H]2SC(C)(C)C(C(=O)OC)N2C(=O)N1Cc1nc2ccccc2s1` (stereo partly specified), the inhibition is -4.35%.

For `NS(=O)(=O)c1cccc(NC(=O)CN2CCCc3ccccc32)c1`, the inhibition was -16.2%.

Turning to `O=C1CSC(c2ccccc2)N1c1nc(-c2ccc(Cl)cc2Cl)cs1` (stereo unspecified), the inhibition is 28.7%.

With `CC1=C(C(=O)OC2CCCCC2)C(c2cccnc2)n2ncnc2N1` (stereo unspecified), the inhibition is 61.7% (active).

Take `CC(OC(=O)C1CC(=O)N(Cc2ccccc2)C1)C(=O)Nc1ccccc1[N+](=O)[O-]` (stereo unspecified): the inhibition was -2.86%.

Consider `O=C(OCC(=O)N1CCCC1=O)c1cc(S(=O)(=O)N2CCOCC2)ccc1Cl`, for which the inhibition is -8.41%.

Take `Cc1cc(Nc2cc(N3CCN(C)CC3)nc(Sc3ccc(NC(=O)C4CC4)cc3)n2)n[nH]1`: the inhibition is 26.9%.

Consider `Cc1ccc(-c2c[n+](CC(=O)Nc3ccccc3)c3n2CCC3)cc1`, for which the inhibition was -0.923%.

`CS(=O)(=O)c1ccc2nc(NC(=O)c3ccc(N4CCCC4=O)cc3)sc2c1`: the inhibition is 0.975%.

On to `O=C(NCC1CCN(Cc2ccccc2Cl)CC1)Nc1cccc(Cl)c1`, for which the inhibition was 49.4%.

Regarding `Fc1ccc2c(c1)C(c1cccnc1)=NNC(c1cccs1)=N2`, the inhibition is -7.53%.

Take `COc1ccc(N2CC(NS(=O)(=O)c3ccc4ccccc4c3)CC2=O)cc1` (stereo unspecified): the inhibition is -4.61%.

On to `c1ccc(Nc2nc(-c3ccncc3)cs2)nc1`, for which the inhibition is 64% (active).

Turning to `c1ccc(COc2ccccc2CNCc2cccnc2)cc1`, the inhibition was 69.7% (active).

Turning to `Cc1cc(OCC(=O)NC2CCN(C)CC2)ccc1[N+](=O)[O-]`, the inhibition is 49.2%.

Take `CN1CCN(NC(=O)c2ccc(S(=O)(=O)N3CCCCCC3)cc2)CC1`: the inhibition is 68.3% (active).

Take `Cc1cccc(C)c1OCC(O)CN1CCCCC1` (stereo unspecified): the inhibition was -1.54%.

With `Clc1c(OCCCn2ccnc2)ccc2ccccc12`, the inhibition was 61.3% (active).

Consider `Cc1cc(C)c2nc3nc(C)cc(C)c3c(N)c2c1`, for which the inhibition is 58.9% (active).

As to `COc1ccc(CCNC(=O)c2cc3sccc3n2C)cc1OC`, the inhibition was -11.3%.

On to `Cc1ccc(S(=O)(=O)N(C)C)cc1NC(=O)COC(=O)/C=C/c1cccs1`, for which the inhibition was -8.51%.

Consider `Cn1c(=O)c(=O)n(C)c2cc(S(=O)(=O)NCCN3CCN(c4ccccc4F)CC3)ccc21`, for which the inhibition was 56% (active).

Consider `CCN(CC(=O)Nc1cc(Cl)ccc1C)C(=O)CSCc1ccc(C)cc1`, for which the inhibition is 7.73%.

Turning to `CN(C)c1nc(Nc2ccc(Cl)c(Cl)c2)nc(N(C)C)n1`, the inhibition is 9.61%.

For `Cc1c(Cl)cccc1NC(=S)N(Cc1ccccc1)Cc1cccnc1`, the inhibition was 18.3%.

Turning to `COc1ccccc1CC(NC(C)=O)C(=O)NC1CCN(C(=O)Nc2ccccc2Cl)CC1` (stereo unspecified), the inhibition was -13.9%.

On to `COCCCNC(=S)N(CCN(C)C)Cc1cc2cc3c(cc2[nH]c1=O)OCCO3`, for which the inhibition was -7.66%.

Consider `COc1ccc(CCNC(=O)CN2C(=O)COc3ccc(S(=O)(=O)N4CCCC4)cc32)cc1OC`, for which the inhibition is -4.6%.

For `c1ccc(CCc2nc(-c3ccncc3)no2)cc1`, the inhibition was -6.81%.

A word on the inhibition: it is the drop in the measured response relative to a control, in per cent.
